Source: ChEMBL document CHEMBL4138308, “Simultaneous Targeting of RGD-Integrins and Dual Murine Double Minute Proteins in Glioblastoma Multiforme” (J Med Chem, 2018)
Each block holds one molecule with its values, some of them ahead of it. Active and inactive are the calls of the source. The calls are words filed in the database; no cut-off is given here.

Tests used:
[1] = target: T1, Protein Mdm4 (Homo sapiens) (UniProt O15151); assay: Inhibition of MDM4 in human U87MG cells assessed as increase in MDM2 mRNA expression at 100 nM after 8 hrs in presence of MDM2 inhibitor nutlin-3 and alphaVbeta3 inhibitor cilengitide by RT-PCR method; format: cell-based
T1 sequence (whole entry): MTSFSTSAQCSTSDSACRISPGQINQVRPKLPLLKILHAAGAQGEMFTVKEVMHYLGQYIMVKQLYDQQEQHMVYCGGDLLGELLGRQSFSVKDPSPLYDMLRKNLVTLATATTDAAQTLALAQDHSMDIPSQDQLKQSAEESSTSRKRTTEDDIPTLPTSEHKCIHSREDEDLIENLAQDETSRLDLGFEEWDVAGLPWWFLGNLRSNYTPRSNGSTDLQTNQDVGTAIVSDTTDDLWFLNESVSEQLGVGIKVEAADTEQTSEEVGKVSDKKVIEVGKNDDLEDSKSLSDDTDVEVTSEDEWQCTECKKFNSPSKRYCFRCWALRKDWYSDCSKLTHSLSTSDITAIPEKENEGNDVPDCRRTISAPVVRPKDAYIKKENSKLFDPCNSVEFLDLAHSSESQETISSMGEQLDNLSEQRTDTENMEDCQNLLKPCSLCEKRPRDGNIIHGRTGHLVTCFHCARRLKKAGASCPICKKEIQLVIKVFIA
Procedure, shortened: (§1)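 U87MG cells exposed to agents at 100 nM, alone or combined, for 8 or 24 h; total RNA extracted, cDNA made from 500 ng RNA, MDM2, PUMA and p21 transcripts quantified by real-time PCR. Data as % of DMSO control, mean ± SEM, N = 3.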

[2] = target: T1, Protein Mdm4 (Homo sapiens); assay: Inhibition of MDM4 in human U87MG cells assessed as increase in PUMA mRNA expression at 100 nM after 24 hrs in presence of alphaVbeta3 inhibitor cilengitide by RT-PCR method; format: cell-based; procedure, shortened: as §1
[3] = target: T1, Protein Mdm4 (Homo sapiens); assay: Inhibition of MDM4 in human U87MG cells assessed as increase in p53 accumulation at 100 nM after 24 hrs in presence of MDM2 inhibitor nutlin-3 and alphaVbeta3 inhibitor cilengitide by Western blot method; format: cell-based
Procedure, shortened: (§2)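 U87MG cells treated 24 h with agents at 100 nM, alone or combined; 40 μg lysate protein resolved by SDS-PAGE, immunoblotted for p53 with GAPDH loading control; bands quantified by densitometry as % of DMSO control (mean ± SEM, N = 3).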

[4] = target: T1, Protein Mdm4 (Homo sapiens); assay: Inhibition of MDM4 in human U87MG cells assessed as increase in PUMA mRNA expression at 100 nM after 24 hrs in presence of MDM2 inhibitor nutlin-3 by RT-PCR method; format: cell-based; procedure, shortened: as §1
[5] = target: T1, Protein Mdm4 (Homo sapiens); assay: Inhibition of MDM4 in human U87MG cells assessed as increase in p53 accumulation at 100 nM after 24 hrs in presence of MDM2 inhibitor nutlin-3 by Western blot method; format: cell-based; procedure, shortened: as §2
U-87 MG [6] = assay: Antiproliferative activity against human U87MG cells at 100 nM after 72 hrs in presence of alphaVbeta3 inhibitor cilengitide and MDM2 inhibitor nutlin-3 by MTS assay; format: functional, cell-based; conditions: U-87MG ATCC
Procedure, shortened: (§3)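 Cells seeded ~5000 cells/cm2, after 24 h medium replaced with compound in DMSO (DMSO 1% v/v in controls), alone or in combination at 100 nM each, or concentration series (U87MG 1–100 nM). 72 h exposure; proliferation read by MTS, expressed as % of DMSO control (mean ± SEM, N = 3); IC50 from sigmoid dose–response fit.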

U-87 MG [7] = assay: Anti-invasive activity in human U87MG cells at 10 uM after 24 hrs in presence of MDM2 inhibitor nutlin-3 and alphaVbeta3 inhibitor cilengitide by transwell assay; format: functional, cell-based; conditions: U-87MG ATCC
Procedure, shortened: (§4)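 U87MG cells suspended in serum-free medium (60,000 cells), treated at 10 μM (each agent at 10 μM when combined), placed in upper chamber of Matrigel-coated (0.32 mg/mL) transwell; lower chamber RPMI with 10% FBS. Invasion 24 h at 37 °C; cells on lower membrane surface fixed with p-formaldehyde, crystal violet stained, counted in five random fields per filter. Mean ± SEM vs DMSO control.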

[8] = target: T1, Protein Mdm4 (Homo sapiens); assay: Inhibition of MDM4 in human U87MG cells assessed as increase in MDM2 mRNA expression at 100 nM after 8 hrs in presence of MDM2 inhibitor nutlin-3 by RT-PCR method; format: cell-based; procedure, shortened: as §1
U-87 MG [9] = assay: Antiproliferative activity against human U87MG cells at 100 nM after 72 hrs by MTS assay; format: functional, cell-based; conditions: U-87MG ATCC; procedure, shortened: as §3
MDM4 (Homo sapiens) = MDM4 (Homo sapiens) (UniProt O15151); assay: Inhibition of MDM4 in human U87MG cells assessed as increase in PUMA mRNA expression at 100 nM after 24 hrs in presence of MDM2 inhibitor nutlin-3 and alphaVbeta3 inhibitor cilengitide by RT-PCR method
[10] = target: T1, Protein Mdm4 (Homo sapiens); assay: Inhibition of MDM4 in human U87MG cells assessed as increase in PUMA mRNA expression at 100 nM after 24 hrs by RT-PCR method; format: cell-based; procedure, shortened: as §1
[11] = target: T1, Protein Mdm4 (Homo sapiens); assay: Inhibition of MDM4 in human U87MG cells assessed as increase in p21 mRNA expression at 100 nM after 24 hrs by RT-PCR method; format: cell-based; procedure, shortened: as §1
Integrin alpha-5/beta-1 = Integrin alpha-5/beta-1 (Homo sapiens, UniProt P05556+P08648); assay: Inhibition of fibronectin binding to soluble alpha5beta1 integrin (unknown origin) after 1 hr by ELISA; format: protein-complex assay
Integrin alpha-V/beta-3 = Integrin alpha-V/beta-3 (Homo sapiens, UniProt P05106+P06756); assay: Inhibition of vitronectin binding to human alphaVbeta3 integrin after 1 hr by ELISA; format: protein-complex assay
Procedure, shortened: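 Plates coated overnight at 4 °C with vitronectin 1.0 μg/mL in carbonate buffer pH 9.6, blocked 1 h with TSB (Ca2+, Mg2+, Mn2+, 1% BSA). Soluble human αvβ3 (final 1.0 μg/mL) with inhibitor (final 0.128–400 nM) 1 h at room temperature; detection by anti-CD51/61 then peroxidase secondary, absorbance 405 nm. Duplicates; IC50 from curve inflection point; internal standard per plate.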

Protein Mdm4 = target: T2, Protein Mdm4 (Homo sapiens, UniProt O15151); assay: Displacement of p53 from MDM4 in human SHSY-5Y cells incubated for 10 mins by sandwich ELISA method; format: cell-based
T2 sequence (O15151 whole entry): T1 sequence (whole entry)

U-87 MG [12] = assay: Antiproliferative activity against human U87MG cells at 100 nM after 72 hrs in presence of alphaVbeta3 inhibitor cilengitide and MDM4 inhibitor SJ-1722550 by MTS assay; format: functional, cell-based; conditions: U-87MG ATCC; procedure, shortened: as §3
U-87 MG [13] = assay: Anti-invasive activity in human U87MG cells at 10 uM after 24 hrs in presence of MDM4 inhibitor SJ-1722550 and alphaVbeta3 inhibitor cilengitide by transwell assay; format: functional, cell-based; conditions: U-87MG ATCC; procedure, shortened: as §4
U-87 MG [14] = assay: Antiproliferative activity against human U87MG cells at 100 nM after 72 hrs in presence of alphaVbeta3 inhibitor cilengitide by MTS assay; format: functional, cell-based; conditions: U-87MG ATCC; procedure, shortened: as §3
U-87 MG [15] = assay: Anti-invasive activity in human U87MG cells at 10 uM after 24 hrs by transwell assay; format: functional; procedure, shortened: as §4
U-87 MG [16] = assay: Antiproliferative activity against human U87MG cells after 72 hrs by MTS assay
Homo sapiens [17] = species: Homo sapiens; conditions: 100 nM
T98G [18] = assay: Antiproliferative activity against human T98G cells harboring p53 mutant at nanomolar concentration after 72 hrs by MTS assay; format: functional, cell-based; procedure, shortened: as §3
Homo sapiens [19] = species: Homo sapiens; conditions: 100 nM; remark: listed apart in the source
Homo sapiens [20] = species: Homo sapiens; conditions: 100 nM; remark: listed apart in the source
Homo sapiens [21] = species: Homo sapiens; conditions: 100 nM; remark: listed apart in the source
Homo sapiens [22] = species: Homo sapiens; conditions: 100 nM; remark: listed apart in the source
T98G [23] = assay: Antiproliferative activity against human T98G cells harboring p53 mutant at micromolar concentration after 72 hrs by MTS assay; format: functional, cell-based; procedure, shortened: as §3

Integrin alpha-5/beta-1, sequence (P05556 21-798 limits assumed): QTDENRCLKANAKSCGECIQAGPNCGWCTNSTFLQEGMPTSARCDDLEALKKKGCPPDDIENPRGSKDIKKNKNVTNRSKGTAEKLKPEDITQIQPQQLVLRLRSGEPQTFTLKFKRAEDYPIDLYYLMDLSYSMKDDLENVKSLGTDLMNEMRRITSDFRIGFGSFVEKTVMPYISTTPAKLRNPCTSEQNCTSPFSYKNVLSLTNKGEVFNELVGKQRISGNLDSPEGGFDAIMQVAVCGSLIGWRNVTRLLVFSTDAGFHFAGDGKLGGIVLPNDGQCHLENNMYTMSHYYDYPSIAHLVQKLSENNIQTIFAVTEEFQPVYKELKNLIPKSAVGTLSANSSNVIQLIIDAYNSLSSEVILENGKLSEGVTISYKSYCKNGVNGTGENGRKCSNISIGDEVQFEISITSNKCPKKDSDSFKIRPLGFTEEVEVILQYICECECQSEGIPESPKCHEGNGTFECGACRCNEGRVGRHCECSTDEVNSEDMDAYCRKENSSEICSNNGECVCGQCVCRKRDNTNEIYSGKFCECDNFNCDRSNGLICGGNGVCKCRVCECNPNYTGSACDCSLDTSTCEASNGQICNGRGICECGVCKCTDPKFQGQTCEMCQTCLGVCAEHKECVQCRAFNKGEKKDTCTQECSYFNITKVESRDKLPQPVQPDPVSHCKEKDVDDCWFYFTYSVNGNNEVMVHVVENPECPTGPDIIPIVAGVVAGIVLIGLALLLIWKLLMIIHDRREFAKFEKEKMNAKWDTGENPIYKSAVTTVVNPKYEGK
Integrin alpha-5/beta-1, sequence (P08648 42-894 limits assumed): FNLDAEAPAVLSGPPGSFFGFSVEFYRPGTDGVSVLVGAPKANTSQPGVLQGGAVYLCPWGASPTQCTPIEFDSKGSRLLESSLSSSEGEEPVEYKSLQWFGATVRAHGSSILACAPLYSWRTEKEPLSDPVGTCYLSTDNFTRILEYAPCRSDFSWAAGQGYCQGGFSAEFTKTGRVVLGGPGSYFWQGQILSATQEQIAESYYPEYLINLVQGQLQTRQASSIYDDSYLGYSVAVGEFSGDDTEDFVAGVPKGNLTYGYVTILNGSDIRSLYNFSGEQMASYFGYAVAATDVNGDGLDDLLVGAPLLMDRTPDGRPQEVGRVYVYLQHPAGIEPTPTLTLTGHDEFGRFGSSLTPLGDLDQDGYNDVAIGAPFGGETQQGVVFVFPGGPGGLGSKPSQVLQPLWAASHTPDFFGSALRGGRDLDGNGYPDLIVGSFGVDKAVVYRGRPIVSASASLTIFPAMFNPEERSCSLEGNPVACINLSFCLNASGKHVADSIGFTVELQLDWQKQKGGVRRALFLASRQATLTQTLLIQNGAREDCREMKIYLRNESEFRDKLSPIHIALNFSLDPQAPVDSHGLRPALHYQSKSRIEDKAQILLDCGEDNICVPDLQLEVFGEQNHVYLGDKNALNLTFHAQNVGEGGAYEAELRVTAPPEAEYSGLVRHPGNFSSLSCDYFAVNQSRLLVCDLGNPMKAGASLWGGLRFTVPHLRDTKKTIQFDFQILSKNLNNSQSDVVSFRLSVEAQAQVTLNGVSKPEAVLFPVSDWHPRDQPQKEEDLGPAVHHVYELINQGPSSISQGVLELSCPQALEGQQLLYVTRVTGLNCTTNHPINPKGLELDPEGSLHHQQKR
Integrin alpha-5/beta-1, sequence (P08648 895-1049 limits assumed): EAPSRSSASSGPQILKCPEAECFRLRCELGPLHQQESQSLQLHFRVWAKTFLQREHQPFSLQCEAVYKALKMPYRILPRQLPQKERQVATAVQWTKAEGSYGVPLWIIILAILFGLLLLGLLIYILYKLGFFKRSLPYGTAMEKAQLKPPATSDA
Integrin alpha-V/beta-3, sequence (P05106 27-788 limits assumed): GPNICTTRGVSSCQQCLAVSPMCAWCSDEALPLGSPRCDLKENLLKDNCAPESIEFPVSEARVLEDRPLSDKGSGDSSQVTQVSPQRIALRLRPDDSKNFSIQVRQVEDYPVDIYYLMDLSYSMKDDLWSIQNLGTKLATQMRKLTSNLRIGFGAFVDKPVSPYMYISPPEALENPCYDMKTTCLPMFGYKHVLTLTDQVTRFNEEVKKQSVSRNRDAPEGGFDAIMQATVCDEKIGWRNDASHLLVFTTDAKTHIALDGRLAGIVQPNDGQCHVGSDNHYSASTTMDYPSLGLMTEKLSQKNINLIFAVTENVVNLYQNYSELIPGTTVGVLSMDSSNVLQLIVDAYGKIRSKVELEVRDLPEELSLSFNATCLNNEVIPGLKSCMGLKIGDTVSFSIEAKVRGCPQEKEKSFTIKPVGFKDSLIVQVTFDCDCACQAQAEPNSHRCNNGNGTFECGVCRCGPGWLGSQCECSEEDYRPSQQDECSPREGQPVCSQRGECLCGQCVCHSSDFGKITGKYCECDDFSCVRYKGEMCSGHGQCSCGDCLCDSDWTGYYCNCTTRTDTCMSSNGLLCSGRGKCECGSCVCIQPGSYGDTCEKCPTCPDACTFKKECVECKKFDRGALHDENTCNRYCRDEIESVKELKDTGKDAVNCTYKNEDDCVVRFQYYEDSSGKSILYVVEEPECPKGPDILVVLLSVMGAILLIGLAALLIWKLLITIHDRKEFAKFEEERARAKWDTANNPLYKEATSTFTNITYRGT
Integrin alpha-V/beta-3, sequence (P06756 31-889 limits assumed): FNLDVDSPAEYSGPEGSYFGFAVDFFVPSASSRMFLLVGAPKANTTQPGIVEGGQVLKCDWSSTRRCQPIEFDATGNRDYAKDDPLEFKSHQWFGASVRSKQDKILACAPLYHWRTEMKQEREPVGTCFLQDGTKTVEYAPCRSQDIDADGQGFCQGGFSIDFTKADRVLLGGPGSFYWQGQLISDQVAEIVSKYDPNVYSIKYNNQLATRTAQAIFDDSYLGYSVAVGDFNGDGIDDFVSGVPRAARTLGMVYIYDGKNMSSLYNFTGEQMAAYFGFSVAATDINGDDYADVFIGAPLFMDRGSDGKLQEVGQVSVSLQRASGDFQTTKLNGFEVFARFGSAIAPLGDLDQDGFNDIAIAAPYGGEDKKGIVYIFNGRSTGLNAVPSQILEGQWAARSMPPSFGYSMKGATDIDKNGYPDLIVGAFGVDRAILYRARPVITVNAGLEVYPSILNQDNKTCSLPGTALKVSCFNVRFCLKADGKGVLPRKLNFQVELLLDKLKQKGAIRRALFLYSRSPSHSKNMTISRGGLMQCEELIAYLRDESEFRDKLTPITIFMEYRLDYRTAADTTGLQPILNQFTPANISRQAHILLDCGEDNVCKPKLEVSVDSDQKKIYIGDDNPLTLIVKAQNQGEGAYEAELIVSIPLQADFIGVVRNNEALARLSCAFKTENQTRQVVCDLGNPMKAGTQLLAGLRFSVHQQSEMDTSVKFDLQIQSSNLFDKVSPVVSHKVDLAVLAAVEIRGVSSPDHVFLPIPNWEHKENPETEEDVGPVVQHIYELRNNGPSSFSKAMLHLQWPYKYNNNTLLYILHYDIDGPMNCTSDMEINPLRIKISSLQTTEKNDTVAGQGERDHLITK
Integrin alpha-V/beta-3, sequence (P06756 891-1048 limits assumed): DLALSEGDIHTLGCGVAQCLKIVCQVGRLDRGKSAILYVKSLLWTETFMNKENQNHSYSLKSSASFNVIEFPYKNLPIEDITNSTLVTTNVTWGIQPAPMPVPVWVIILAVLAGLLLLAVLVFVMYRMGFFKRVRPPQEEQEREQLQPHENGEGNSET

SMILES: CCOc1cc(/C=C2\C(=O)N(c3ccccc3)N=C2C)cc(Cl)c1OCC(=O)OC
inhibition [1]: Active | inhibition [2]: Active | inhibition [3]: Active | inhibition [4]: Active | inhibition [5]: Active | Activity (U-87 MG [6]): Active | Activity (U-87 MG [7]): Active | inhibition [8]: Active | Activity (U-87 MG [9]): inactive | inhibition (MDM4 (Homo sapiens)): Active | inhibition [10]: Active | inhibition [11]: Active

SMILES: N=C(N)Nc1cccc(C(=O)NCC(=O)N[C@@H](CC(=O)O)C(=O)NCCc2c[nH]c3ccccc23)c1
IC50 (Integrin alpha-5/beta-1): 36 nM | IC50 (Integrin alpha-V/beta-3): 4 nM | IC50 (Protein Mdm4): > 1000 nM

SMILES: C[C@H](NC(=O)[C@H](CC(=O)O)NC(=O)CNC(=O)c1cccc(NC(=N)N)c1)c1ccccc1
IC50 (Integrin alpha-5/beta-1): 20 nM | IC50 (Integrin alpha-V/beta-3): 0.91 nM

SMILES: COc1ccc(C2=N[C@H](c3ccc(Cl)cc3)[C@H](c3ccc(Cl)cc3)N2C(=O)N2CCNC(=O)C2)c(OC(C)C)c1
Activity (U-87 MG [9]): inactive | Activity (U-87 MG [12]): Active | Activity (U-87 MG [13]): Active | Activity (U-87 MG [14]): Active | Activity (U-87 MG [15]; U-87MG ATCC): inactive

SMILES: N=C(N)Nc1cccc(C(=O)NCC(=O)N[C@@H](CC(=O)O)C(=O)NC(c2ccccc2)c2ccccc2)c1
IC50 (U-87 MG [16]): 116 nM | inhibition (Homo sapiens [17]): inactive | Activity (T98G [18]): inactive | inhibition (Homo sapiens [19]): Active | inhibition (Homo sapiens [20]): Active | IC50 (Integrin alpha-5/beta-1): 22 nM | IC50 (Integrin alpha-V/beta-3): 1.4 nM | inhibition (Homo sapiens [21]): Active | inhibition (Homo sapiens [22]): Active | Activity (T98G [23]): Active | Activity (U-87 MG [15]): 80%

SMILES: COc1ccc(CNC(=O)[C@H](CC(=O)O)NC(=O)CNC(=O)c2cccc(NC(=N)N)c2)cc1
IC50 (Integrin alpha-5/beta-1): 40 nM | IC50 (Integrin alpha-V/beta-3): 1.2 nM | IC50 (Protein Mdm4): > 1000 nM

More lines, now with the values ahead:

IC50 (Integrin alpha-5/beta-1): 48 nM | IC50 (Integrin alpha-V/beta-3): 1.3 nM
SMILES: N=C(N)Nc1cccc(C(=O)NCC(=O)N[C@@H](CC(=O)O)C(=O)NCc2ccc(Cl)cc2)c1

IC50 (Integrin alpha-5/beta-1): 18 nM | IC50 (Integrin alpha-V/beta-3): 1.2 nM | IC50 (Protein Mdm4): > 1000 nM
SMILES: N=C(N)Nc1cccc(C(=O)NCC(=O)N[C@@H](CC(=O)O)C(=O)NCc2cccc(-c3ccccc3)c2)c1
